We go through five compounds from publication PMC6319658 (Journal of natural products, 2018).

One series relates to C-Raf. Nature of the series: Raf kinase catalytic activity assay. As to conditions: 10 μM compound; data not shown. Format: biochemical.
The subject of the next series is B-Raf. Nature of the series: Raf kinase catalytic activity assay. Format: biochemical. As to conditions: 10 μM compound; data not shown.
In the next series the test system is MEK. The series can be described thus: MEK1 kinase activity assay. Format: biochemical. The conditions noted are these: 10 μM compound; data not shown.
For series [1], the system named is 60 human tumor cell lines. The series can be described thus: NCI-60 cell line screening assay. As to conditions: for growth suppression of cell lines that harbor the B-Raf V600E mutation: Colo205 colon, MALM-3M, SK-MEL-5, MDA-MB-435 melanoma cell lines; for pattern of cytotoxicity at the GI50 level: NCI-60 screen. Format: cell-based. A digest of the protocol: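 Test compounds were submitted as DMSO solutions to the NCI-60 screen for cytotoxicity across 60 human tumor cell lines. The response patterns were analysed with bioinformatics tools on the public CellMiner site.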

The next series concerns cells. The conditions noted are these: cited from earlier work.
The test system of series [2] is Colo205 cells that harbor the V600E B-Raf mutation. The series can be described thus: Western blot analysis of ERK signaling cascade proteins in Colo205 cells. Format: cell-based, human. As to conditions: for total protein levels of B-Raf, C-Raf, and MEK / ERK protein levels: 18 h treatment.
Another series concerns ERK. The series can be described thus: ERK kinase catalytic activity assay. Format: biochemical. The conditions noted are these: data not shown.
For series [3], the system named is SUMO conjugation enzymatic cascade. Format: biochemical. As to conditions: read-out: IC50, inhibition of SUMOylation of a substrate peptide; in vitro electrophoretic mobility shift assay.

In the case of `CSC1=C(N)C(=O)c2[nH]cc(CO)c2C1=N` [Compound 1, macrophilone A], in the series with C-Raf, the “inhibition of kinase catalytic activity of C-Raf” value (from here on “inhibition … of C-Raf”) is “no reduction in kinase activity”. Moreover, in the series on B-Raf, the “inhibition of kinase catalytic activity of B-Raf” value (“inhibition … of B-Raf” below) was “no reduction in kinase activity”. In addition, the “inhibition of kinase catalytic activity of MEK” value (shortened to “inhibition … of MEK”) in the series with MEK is “no reduction in kinase activity”. In series [1], the “growth suppression of cell lines that harbor the B-Raf V600E mutation” value is recorded as “most potent” and the “pattern of cytotoxicity at the GI50 level” value (shortened to “pattern of cytotoxicity”) was “selective cytotoxicity”. The “reactive oxygen species (ROS) in cells” value with cells is “increase in reactive oxygen species”. Besides, in series [2] (1 μM), the “total protein levels of B-Raf, C-Raf, and MEK” value (“total protein levels of B-Raf” for short) is listed as “effective at reducing these proteins”. Also, in series [2] (10 μM), the ERK protein levels result is “no corresponding loss”; the “total protein levels of B-Raf” value is listed as “striking reductions”. Besides, the “inhibition of kinase catalytic activity of ERK” value (“inhibition … of ERK” for short) in the series with ERK is “no reduction in kinase activity”.
Take `N=C1C2=C(NCC[S+]2[O-])C(=O)c2[nH]cc(CO)c21` (stereo not drawn) [Compound 4, macrophilone D]: the “inhibition … of C-Raf” value in the series on C-Raf is “no reduction in kinase activity”. Moreover, the “inhibition … of B-Raf” value in the series on B-Raf was “no reduction in kinase activity”. Moreover, the “inhibition … of MEK” value in the series with MEK is “no reduction in kinase activity”. In addition, in series [1], the “pattern of cytotoxicity” value is given as “selective cytotoxicity”. Also, the “phosphorylation (activation) of MEK and ERK” value in series [2] (1 μM) is reported as “increased phosphorylation”. Further, in series [2] (10 μM), the ERK protein levels result is “no corresponding loss”; the “total protein levels of B-Raf” value is recorded as “striking reductions”. The “inhibition … of ERK” value with ERK was “no reduction in kinase activity”.
With `N=C1C2=C(NCCS2)C(=O)c2[nH]cc(CO)c21` [Compound 3, macrophilone C], in the series with C-Raf, the “inhibition … of C-Raf” value was “no reduction in kinase activity”. The “inhibition … of B-Raf” value with B-Raf is “no reduction in kinase activity”. For the same compound, the “inhibition … of MEK” value in the series on MEK is “no reduction in kinase activity”. Moreover, in series [1], the “growth suppression of cell lines that harbor the B-Raf V600E mutation” value is recorded as “most potent” and the “pattern of cytotoxicity” value is recorded as “selective cytotoxicity”. In addition, the “phosphorylation (activation) of MEK and ERK” value in series [2] (1 μM) is “increased phosphorylation”. In series [2] (10 μM), the ERK protein levels entry is on record as “no corresponding loss”; the “total protein levels of B-Raf” value is given as “striking reductions”. Further, the “inhibition … of ERK” value in the series on ERK is on record as “no reduction in kinase activity”.
Take `CN(C)CCOc1ccc(-c2nc(-c3ccc4c(c3)CC/C4=N\O)c(-c3ccncc3)[nH]2)cc1` [SB-590885, reference compound]: in series [2] (positive control), the “phosphorylation of MEK and subsequent activation of ERK” value is “blocked phosphorylation of MEK”; the “total protein concentrations in the pathway” value is on record as “no significant impact”.
With `O=C1C2=C(SCCN2)C2=NCCc3c[nH]c1c32` [Compound 6, macrophilone F], the IC50 in series [3] was > 100 µM.
